Results: article PMC6139374 (Cell, 2018)
Several values for one entry are separate records, joined by “and”; a condition that tells them apart may be missing. Equal values may be shown once. One block for each molecule: values may come before it. Where no end group is shown, it is not given here. Side-chain parts run from the residue outwards. [ ]: non-standard residue; d: D form. Dap = NC[C@H](N)C(=O)O

Assays:
[1] = target: FL-Akt1-pThr308/pSer473 (A1) and FL-Akt1-pThr308/2pSer477,Thr479 (A6) (Homo sapiens, UniProt P31749); assay: Kinase inhibition assays with Akt inhibitors; type: biochemical; details: 250 μM ATP, 20 μM GSK3 peptide
Chain of FL-Akt1-pThr308/pSer473 (A1) and FL-Akt1-pThr308/2pSer477,Thr479 (A6) (P31749 whole entry): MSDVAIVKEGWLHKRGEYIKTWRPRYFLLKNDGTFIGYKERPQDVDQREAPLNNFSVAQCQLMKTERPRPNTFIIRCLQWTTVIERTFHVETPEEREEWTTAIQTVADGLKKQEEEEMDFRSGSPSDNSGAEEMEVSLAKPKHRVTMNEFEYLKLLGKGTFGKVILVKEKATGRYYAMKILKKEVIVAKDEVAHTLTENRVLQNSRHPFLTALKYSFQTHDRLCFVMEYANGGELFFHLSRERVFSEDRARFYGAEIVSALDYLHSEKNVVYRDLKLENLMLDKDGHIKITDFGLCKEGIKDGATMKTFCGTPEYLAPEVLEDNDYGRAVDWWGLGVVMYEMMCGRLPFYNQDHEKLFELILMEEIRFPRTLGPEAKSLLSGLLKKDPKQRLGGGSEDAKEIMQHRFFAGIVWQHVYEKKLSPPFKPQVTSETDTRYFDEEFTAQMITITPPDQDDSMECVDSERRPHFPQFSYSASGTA

[2] = target: non-C-terminally phosphorylated Akt1 (A2) (Homo sapiens, UniProt P31749); assay: Kinase assay, effect of phosphoinositides on activity; type: biochemical; details: 250 μM ATP, 20 μM GSK3 peptide, 10 mM MgCl2
Chain of non-C-terminally phosphorylated Akt1 (A2) (P31749 whole entry): as above
Summary of the method: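 Also present: 250 μM ATP with 32P-γ-ATP and 20 μM biotinylated GSK3 peptide. Added either 400 μM DOPC vesicles with 5 mol% PIP3 or 20 μM soluble PI(3,4)P2 (di-C8). Product was captured on 30 kDa filters and counted by scintillation; runs done at least twice.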

Akt1 PH domain [3] = target: T1, Akt1 PH domain (Homo sapiens, UniProt P31749); assay: Competition binding assay displacing fluorescein-labeled PIP3; details: competition with fluorescein-labeled PIP3
T1 sequence (P31749 1-121): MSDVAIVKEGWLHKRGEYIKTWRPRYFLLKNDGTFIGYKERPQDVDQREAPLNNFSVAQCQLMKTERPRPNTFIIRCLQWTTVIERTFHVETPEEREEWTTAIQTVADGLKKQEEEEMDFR
Summary of the method: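 Competition format: 50 nM fluorescein-labeled soluble PIP3 with 1 μM Akt PH domain and varied unlabeled soluble phosphoinositide competitor (PIP3 di-C6 or PI(3,4)P2 di-C8). Buffer was 50 mM HEPES pH 7.5, 2 mM DTT, 0.05 mg/ml ovalbumin; incubated 30 min at room temperature, then fluorescence anisotropy read. Sigmoidal fit gave IC50, converted to Ki using free labeled ligand, free PH domain and probe Kd.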

GSK3 peptide substrate = assay: Radiometric kinase assay, steady-state kinetics of semisynthetic Akt1 forms; type: biochemical; details: for catalytic efficiency (kcat/Km), fold lower relative to A1: compared with pThr308/pSer473 form A1; for kcat/Km, within fold of that of A2: low kcat/Km, compared with non-C-terminally phosphorylated enzyme A2
[4] = target: pSer477,pThr479 Akt1 (A6) (Homo sapiens, UniProt P31749); assay: Kinase assay, effect of PIP3 on activity; type: biochemical; details: addition of excess soluble PIP3
Chain of pSer477,pThr479 Akt1 (A6) (P31749 whole entry): as the sequence (P31749 whole entry) above

[5] = target: non-phosphorylated FL-Akt1 (A9) (Homo sapiens, UniProt P31749); assay: Fluorescence anisotropy binding of soluble PIP3; details: fluorescein-labeled soluble PIP3, 50 nM
Chain of non-phosphorylated FL-Akt1 (A9) (P31749 whole entry): as above
Summary of the method: (§1)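 Varying concentrations of semisynthetic full-length Akt1 were mixed with 50 nM fluorescein-labeled soluble PIP3 (di-C6). Buffer was 50 mM HEPES pH 7.5, 2 mM DTT, 0.05 mg/ml ovalbumin; incubated 30 min at room temperature. Fluorescence anisotropy was recorded at 23°C.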

[6] = target: FL-Akt1-pThr308/non-p C tail (A2) (Homo sapiens, UniProt P31749); assay: Fluorescence anisotropy binding of soluble PIP3; details: stated as nearly identical to the value for A1
Chain of FL-Akt1-pThr308/non-p C tail (A2) (P31749 whole entry): as above
Summary of the method: as §1

Akt1 PH domain [7] = target: T1, Akt1 PH domain; assay: Fluorescent binding assay of PIP3 with Mg addition; details: Mg addition up to 10 mM
[8] = target: FL-Akt1-pThr308, pSer477,pThr479 (A6) (Homo sapiens, UniProt P31749); assay: Fluorescence anisotropy binding of soluble PIP3
Chain of FL-Akt1-pThr308, pSer477,pThr479 (A6) (P31749 whole entry): as above
Summary of the method: as §1

[9] = target: FL-Akt1-pThr308/pSer473 (A1) (Homo sapiens, UniProt P31749); assay: Fluorescence anisotropy binding of soluble PIP3; details: fluorescein-labeled soluble PIP3 (di-C6), 50 nM
Chain of FL-Akt1-pThr308/pSer473 (A1) (P31749 whole entry): as above
Summary of the method: as §1

Akt1 = Akt1 (human, UniProt P31749 1-480); assay: kinase inhibition assay
Chain of Akt1 (P31749 whole entry): as above

[10] = target: non-C-terminally phosphorylated Akt1, C-terminally labeled with fluorescein (human) (UniProt P31749); assay: fluorescence polarisation

Molecule: CC(C)NC[C@@H](C(=O)N1CCN(c2ncnc3c2[C@H](C)C[C@H]3O)CC1)c1ccc(Cl)cc1 [GDC0068]
apparent Ki ratio, A6 relative to A1 ([1]; Ki lower for A1, higher for A6): 8 fold

sensitivity of A6 relative to A1 to the inhibitor [1]: distinct sensitivities
Molecule: NC1(c2ccc(-c3nc4ccn5c(=O)[nH]nc5c4cc3-c3ccccc3)cc2)CCC1 [MK2206]

stimulation of enzymatic activity of A2 [2]: did not stimulate | binding to Akt1 PH domain (Akt1 PH domain [3]): high affinity
Molecule: CCCCCCCC(=O)OC[C@H](COP(=O)(O)O[C@H]1[C@H](O)[C@@H](O)[C@H](OP(=O)(O)O)[C@@H](OP(=O)(O)O)[C@H]1O)OC(=O)CCCCCCC [soluble PI(3,4)P2]

Molecule: A1: semisynthetic full-length Akt1, pThr308/pSer473
catalytic efficiency, fold larger than that of Asp473 form A4 (GSK3 peptide substrate; A1 vs A4): > 100 fold and 100 fold | kcat/Km, fold greater than that of A2 (GSK3 peptide substrate; pThr308 set of full-length Akt1, v/[E] vs [ATP]): about 500 fold

Molecule: A3: full-length Akt1 pSer473 form lacking phosphorylation at Thr308
catalytic efficiency (kcat/Km), fold lower relative to A1 (GSK3 peptide substrate): 500 fold

Molecule: A4: full-length Akt1 pThr308, Asp473 form
kcat/Km, within fold of that of A2 (GSK3 peptide substrate): ≤ 3 fold

activity, fold more active than A1 (GSK3 peptide substrate; compared with pSer473 form A1): ~ 2 fold
Molecule: A5: full-length Akt1 pThr308, triply phosphorylated C-tail form

Molecule: A6: full-length Akt1 pThr308 with pSer477/pThr479
catalytic efficiency (kcat/Km), fold lower relative to A1 (GSK3 peptide substrate): 8 fold

Molecule: A7: full-length Akt1 pThr308, pSer477 form
kcat/Km, within fold of that of A2 (GSK3 peptide substrate): ≤ 3 fold

Molecule: A8: full-length Akt1 pThr308, pSer479 form as printed
kcat/Km, within fold of that of A2 (GSK3 peptide substrate): ≤ 3 fold

Molecule: A12: R144A point mutation in the context of pSer473 Akt1
catalytic efficiency (kcat/Km), fold lower relative to A1 (GSK3 peptide substrate): ~ 50 fold

effect on catalytic activity of A6 [4]: minimally impacted | Kd [5]: 0.09 µM | Kd [6]: ~0.2 µM | stimulation of enzymatic activity of A2 [2]: did not stimulate | increase of Kd on Mg addition (Akt1 PH domain [7]): ~ 3 fold | Kd, fold greater than for A1 or A2 ([8]; A6 vs A1 or A2, weakened binding): 4 fold | Kd ([8]; fluorescein-labeled soluble PIP3, 50 nM): 0.8 µM | Kd [9]: ~0.2 µM
Molecule: phosphatidyl inositol 3,4,5-triphosphate [soluble PIP3]

Ki (Akt1): 3.6 µM
Molecule: GRPRTT[Dap]([Ac-ATP‑γS])FAE [GSK3 peptide-ATP conjugate bisubstrate analog]

Kd [10]: 0.2 µM
B1: GST-PDK1 (enzyme)
chain: MARTTSQLYDAVPIQSSVVLCSCPSPSMVRTQTESSTPPGIPGGSRQGPAMDGTAAEPRPGAGSLQHAQPPPQPRKKRPEDFKFGKILGEGSFSTVVLARELATSREYAIKILEKRHIIKENKVPYVTRERDVMSRLDHPFFVKLYFTFQDDEKLYFGLSYAKNGELLKYIRKIGSFDETCTRFYTAEIVSALEYLHGKGIIHRDLKPENILLNEDMHIQITDFGTAKVLSPESKQARANSFVGTAQYVSPELLTEKSACKSSDLWALGCIIYQLVAGLPPFRAGNEYLIFQKIIKLEYDFPEKFFPKARDLVEKLLVLDATKRLGCEEMEGYGPLKAHPFFESVTWENLHQQTPPKLTAYLPAMSEDDEDCYGNYDNLLSQFGCMQVSSSSSSHSLSASDTGLPQRSGSNIEQYIHDLDSNSFELDLQFSEDEKRLLLEKQAGGNPWHQFVENNLILKMGPVDKRKGLFARRRQLLLTEGPHLYYVDPVNKVLKGEIPWSQELRPEAKNFKTFFVHTPNRTYYLMDPSGNAHKWCRKIQEVWRQRYQSHPDAAVQ

B2: A16: Δ143-Akt1-pThr308 construct possessing Asp473 (protein, UniProt P31749 1-480, looked up, variant del1-143 S473D)
RAC-alpha …: RVTMNEFEYLKLLGKGTFGKVILVKEKATGRYYAMKILKKEVIVAKDEVAHTLTENRVLQNSRHPFLTALKYSFQTHDRLCFVMEYANGGELFFHLSRERVFSEDRARFYGAEIVSALDYLHSEKNVVYRDLKLENLMLDKDGHIKITDFGLCKEGIKDGATMKTFCGTPEYLAPEVLEDNDYGRAVDWWGLGVVMYEMMCGRLPFYNQDHEKLFELILMEEIRFPRTLGPEAKSLLSGLLKKDPKQRLGGGSEDAKEIMQHRFFAGIVWQHVYEKKLSPPFKPQVTSETDTRYFDEEFTAQMITITPPDQDDSMECVDSERRPHFPQFDYSASGTA
modifications: pThr308
kcat/Km, within fold of each other (GSK3 peptide substrate; Δ143-Akt1-pThr308 constructs A15-A18): ≤ 3 fold
